For 8 compounds, MFC and MIC results are on record in ChEMBL document CHEMBL1781892, “Microwave assisted synthesis and structure-activity relationship of 4-hydroxy-N'-[1-phenylethylidene]-2H/2-methyl-1,2-benzothiazine-3-carbohydrazide 1,1-dioxides as anti-microbial agents” (2011).

SMILES strings stand for the structures. A value given as a limit tells only on which side of the number the result lay.

For assay [1], the system named is Curvularia australiensis. Kind of assay: Antifungal activity against Drechslera australiensis using 1 x 10^5 spore/100 uL assessed as 99.5% fungal killing of original inoculum after 72 hrs by microdilution method. The format is functional. A general note: Broth dilution looks for growth in wells or tubes with falling amounts of substance.
The subject of a further assay is Bacillus thuringiensis. The experiment in a line: Antibacterial activity against Bacillus thuringiensis using 1 x 10^4 CFU/ml inoculum after 24 hrs by microdilution method. It is filed as functional.
Another assay relates to Salmonella typhi. Kind of assay: Antibacterial activity against Salmonella typhi using 1 x 10^4 CFU/ml inoculum after 24 hrs by microdilution method. The format is functional, Salmonella enterica subsp. enterica serovar Typhi.
In the next assay the test system is Pseudomonas aeruginosa. Kind of assay: Antibacterial activity against Pseudomonas aeruginosa using 1 x 10^4 CFU/ml inoculum after 24 hrs by microdilution method. The format is functional.
Assay [2] deals with Aspergillus fumigatus. The experiment in a line: Antifungal activity against Aspergillus fumigatus using 1 x 10^5 spore/100 uL after 72 hrs by microdilution method. It is filed as functional.
Assay [3] relates to Aspergillus fumigatus. The experiment in a line: Antifungal activity against Aspergillus fumigatus using 1 x 10^5 spore/100 uL assessed as 99.5% fungal killing of original inoculum after 72 hrs by microdilution method. The format is functional.
The test system of assay [4] is Trichoderma viride. Kind of assay: Antifungal activity against Trichoderma viride using 1 x 10^5 spore/100 uL assessed as 99.5% fungal killing of original inoculum after 72 hrs by microdilution method. It is filed as functional.
The subject of assay [5] is Aspergillus flavus. Kind of assay: Antifungal activity against Aspergillus flavus using 1 x 10^5 spore/100 uL after 72 hrs by microdilution method. It is filed as functional.
Assay [6] has as its system Aspergillus flavus. The experiment in a line: Antifungal activity against Aspergillus flavus using 1 x 10^5 spore/100 uL assessed as 99.5% fungal killing of original inoculum after 72 hrs by microdilution method. It is filed as functional.
For assay [7], the system named is Trichoderma viride. The experiment in a line: Antifungal activity against Trichoderma viride using 1 x 10^5 spore/100 uL after 72 hrs by microdilution method. It is filed as functional.
Assay [8] in a line: Antifungal activity against Trichoderma reesei using 1 x 10^5 spore/100 uL assessed as 99.5% fungal killing of original inoculum after 72 hrs by microdilution method. The format is functional.
Assay [9] concerns Aspergillus niger. The experiment in a line: Antifungal activity against Aspergillus niger using 1 x 10^5 spore/100 uL after 72 hrs by microdilution method. It is filed as functional.
The next assay deals with Bacillus cereus. Kind of assay: Antibacterial activity against Bacillus cereus using 1 x 10^4 CFU/ml inoculum after 24 hrs by microdilution method. It is filed as functional.
Another assay deals with Escherichia coli. The experiment in a line: Antibacterial activity against Escherichia coli using 1 x 10^4 CFU/ml inoculum after 24 hrs by microdilution method. It is filed as functional.
Assay [10] can be described thus: Antifungal activity against Trichoderma reesei using 1 x 10^5 spore/100 uL after 72 hrs by microdilution method. It is filed as functional. The gist of the method: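 Spores washed from malt agar cultures with sterile 0.85% saline plus 0.1% Tween 80, adjusted to about 1.0×10^5 per 100 µl well. Compounds from a 1 mg/ml DMSO stock were serially diluted in malt broth with inoculum in 96-well plates and incubated 72 h at 28 °C. MIC is the lowest concentration with no visible growth under a binocular microscope. DMSO served as negative control.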

The subject of assay [11] is Aspergillus niger. The experiment in a line: Antifungal activity against Aspergillus niger using 1 x 10^5 spore/100 uL assessed as 99.5% fungal killing of original inoculum after 72 hrs by microdilution method. It is filed as functional.
For the next assay, the system named is Staphylococcus aureus. The experiment in a line: Antibacterial activity against Staphylococcus aureus using 1 x 10^4 CFU/ml inoculum after 24 hrs by microdilution method. The format is functional.
In the next assay the test system is Bacillus subtilis. Kind of assay: Antibacterial activity against Bacillus subtilis using 1 x 10^4 CFU/ml inoculum after 24 hrs by microdilution method. It is filed as functional.
Assay [12] relates to Curvularia australiensis. Kind of assay: Antifungal activity against Drechslera australiensis using 1 x 10^5 spore/100 uL after 72 hrs by microdilution method. The format is functional.

`C/C(=N\NC(=O)C1=C(O)c2ccccc2S(=O)(=O)N1C)c1ccc(F)cc1F`: the MFC in the assay on Curvularia australiensis [1] amounted to 144.2 ×10⁻² umol; in the assay with Aspergillus fumigatus [3] it was 140.1 ×10⁻² umol; in the assay on Trichoderma viride [4] it was 143 ×10⁻² umol; in the assay on Aspergillus flavus [6], 149.4 ×10⁻² umol; in assay [8], 130 ×10⁻² µmol; with Aspergillus niger [11] it was 143.6 ×10⁻² umol. Moreover, the MIC in the assay with Bacillus thuringiensis is 8 ×10⁻² umol; against Salmonella typhi it was 33.1 ×10⁻² umol; with Pseudomonas aeruginosa, 30.5 ×10⁻² umol; in the assay on Aspergillus fumigatus [2], 69.6 ×10⁻² umol; with Aspergillus flavus [5], 76.3 ×10⁻² umol; in the assay with Trichoderma viride [7], 72.1 ×10⁻² umol. Further, the MIC in the assay with Aspergillus niger [9] came to 76.5 ×10⁻² umol; against Bacillus cereus it was 7.5 ×10⁻² umol; against Escherichia coli, 28.9 ×10⁻² umol; in assay [10], 68.4 ×10⁻² µmol; in the assay with Staphylococcus aureus, 27.6 ×10⁻² umol; in the assay on Bacillus subtilis it was 7.8 ×10⁻² umol. The compound also gave an MIC in the assay with Curvularia australiensis [12] of 72.1 ×10⁻² umol.

Regarding `C/C(=N\NC(=O)C1=C(O)c2ccccc2S(=O)(=O)N1C)c1ccccc1Cl`, the MFC in the assay with Curvularia australiensis [1] is 126.5 ×10⁻² umol; in the assay with Aspergillus fumigatus [3], 144.6 ×10⁻² umol; in the assay on Trichoderma viride [4], 133.1 ×10⁻² umol; with Aspergillus flavus [6] it was 170.2 ×10⁻² umol; in assay [8] it was 119 ×10⁻² µmol; in the assay on Aspergillus niger [11], 167.9 ×10⁻² umol. Also, the MIC is recorded as 12 ×10⁻² umol in the assay on Bacillus thuringiensis; 32.6 ×10⁻² umol with Pseudomonas aeruginosa; 76.1 ×10⁻² umol against Aspergillus fumigatus [2]; 87.1 ×10⁻² umol with Aspergillus flavus [5]; 66.5 ×10⁻² umol in the assay with Trichoderma viride [7]; 88.6 ×10⁻² umol in the assay on Aspergillus niger [9]. Besides, the MIC against Bacillus cereus is 10.8 ×10⁻² umol; with Escherichia coli, 31.7 ×10⁻² umol; in assay [10], 61.1 ×10⁻² µmol; against Staphylococcus aureus, 30.7 ×10⁻² umol; against Bacillus subtilis, 11 ×10⁻² umol; against Curvularia australiensis [12], 63.6 ×10⁻² umol.

With `C/C(=N\NC(=O)C1=C(O)c2ccccc2S(=O)(=O)N1)c1ccc(F)cc1F`, the MFC with Curvularia australiensis [1] worked out at 145.7 ×10⁻² umol; in the assay with Aspergillus fumigatus [3] it was 118.2 ×10⁻² umol; in the assay with Trichoderma viride [4] it was 139.6 ×10⁻² umol; in the assay with Aspergillus flavus [6] it was 168.7 ×10⁻² umol; in assay [8], 138 ×10⁻² µmol; in the assay on Aspergillus niger [11], 160.3 ×10⁻² umol. Moreover, the MIC against Bacillus thuringiensis was 8.2 ×10⁻² umol; in the assay with Salmonella typhi, 33.2 ×10⁻² umol; in the assay on Pseudomonas aeruginosa, 30.6 ×10⁻² umol; in the assay on Aspergillus fumigatus [2] it was 69.8 ×10⁻² umol; in the assay on Aspergillus flavus [5], 76.4 ×10⁻² umol; with Trichoderma viride [7], 72 ×10⁻² umol. Also, the MIC against Aspergillus niger [9] worked out at 76.6 ×10⁻² umol; against Bacillus cereus, 7.8 ×10⁻² umol; with Escherichia coli, 29.2 ×10⁻² umol; in assay [10] it was 69 ×10⁻² µmol; with Staphylococcus aureus, 28.1 ×10⁻² umol; with Bacillus subtilis, 8 ×10⁻² umol. Also, the MIC against Curvularia australiensis [12] is 72.3 ×10⁻² umol.

For the compound `COc1cccc(/C(C)=N/NC(=O)C2=C(O)c3ccccc3S(=O)(=O)N2)c1`, the MFC worked out at 162.7 ×10⁻² umol in the assay with Curvularia australiensis [1]; 181.2 ×10⁻² umol in the assay with Aspergillus fumigatus [3]; 149.9 ×10⁻² umol with Trichoderma viride [4]; 198.4 ×10⁻² umol in the assay on Aspergillus flavus [6]; 161 ×10⁻² µmol in assay [8]; 176.3 ×10⁻² umol in the assay with Aspergillus niger [11]. Moreover, the MIC is 7.7 ×10⁻² umol in the assay on Bacillus thuringiensis; 29.3 ×10⁻² umol against Salmonella typhi; 26.7 ×10⁻² umol against Pseudomonas aeruginosa; 85.9 ×10⁻² umol with Aspergillus fumigatus [2]; 92.7 ×10⁻² umol against Aspergillus flavus [5]; 80.7 ×10⁻² umol in the assay on Trichoderma viride [7]. Further, the MIC was 90.1 ×10⁻² umol against Aspergillus niger [9]; 7.2 ×10⁻² umol against Bacillus cereus; 25.6 ×10⁻² umol against Escherichia coli; 80 ×10⁻² µmol in [10]; 24.5 ×10⁻² umol with Staphylococcus aureus; 7.5 ×10⁻² umol with Bacillus subtilis. For the same compound, the MIC in the assay on Curvularia australiensis [12] worked out at 82 ×10⁻² umol.

Take `C/C(=N\NC(=O)C1=C(O)c2ccccc2S(=O)(=O)N1)c1ccc(I)cc1`: the MFC with Curvularia australiensis [1] was found to be 145.8 ×10⁻² umol; with Aspergillus fumigatus [3], 159.2 ×10⁻² umol; with Trichoderma viride [4], 139.7 ×10⁻² umol; in the assay with Aspergillus flavus [6] it was 179.8 ×10⁻² umol; in assay [8] it was 134 ×10⁻² µmol; with Aspergillus niger [11], 166.1 ×10⁻² umol. The MIC against Bacillus thuringiensis worked out at 9.4 ×10⁻² umol; with Salmonella typhi it was 33.4 ×10⁻² umol; against Pseudomonas aeruginosa it was 30.9 ×10⁻² umol; with Aspergillus fumigatus [2], 82 ×10⁻² umol; with Aspergillus flavus [5], 89.9 ×10⁻² umol; against Trichoderma viride [7] it was 71.3 ×10⁻² umol. Moreover, the MIC amounted to 91.5 ×10⁻² umol against Aspergillus niger [9]; 9.1 ×10⁻² umol in the assay on Bacillus cereus; 29.5 ×10⁻² umol against Escherichia coli; 70.3 ×10⁻² µmol in assay [10]; 28.2 ×10⁻² umol against Staphylococcus aureus; 9.5 ×10⁻² umol in the assay with Bacillus subtilis. In the assay with Curvularia australiensis [12], this compound showed an MIC of 74 ×10⁻² umol.

`C/C(=N\NC(=O)C1=C(O)c2ccccc2S(=O)(=O)N1C)c1cccc(O)c1`: the MFC with Curvularia australiensis [1] was greater than 200 ×10⁻² umol; with Aspergillus fumigatus [3] it was greater than 200 ×10⁻² umol; in the assay with Trichoderma viride [4], greater than 200 ×10⁻² umol; in the assay on Aspergillus flavus [6], greater than 200 ×10⁻² umol; in assay [8], greater than 200 ×10⁻² µmol; with Aspergillus niger [11] it was greater than 200 ×10⁻² umol. For the same compound, the MIC is reported as 4.3 ×10⁻² umol with Bacillus thuringiensis; 23.1 ×10⁻² umol in the assay with Salmonella typhi; 21 ×10⁻² umol against Pseudomonas aeruginosa; greater than 100 ×10⁻² umol in the assay with Aspergillus fumigatus [2]; greater than 100 ×10⁻² umol against Aspergillus flavus [5]; greater than 100 ×10⁻² umol in the assay with Trichoderma viride [7]. In addition, the MIC is greater than 100 ×10⁻² umol in the assay with Aspergillus niger [9]; 4.2 ×10⁻² umol against Bacillus cereus; 19.3 ×10⁻² umol in the assay with Escherichia coli; greater than 100 ×10⁻² µmol in assay [10]; 18.2 ×10⁻² umol in the assay on Staphylococcus aureus; 4.5 ×10⁻² umol with Bacillus subtilis. Moreover, the MIC with Curvularia australiensis [12] is on record as greater than 100 ×10⁻² umol.

On to `C/C(=N\NC(=O)C1=C(O)c2ccccc2S(=O)(=O)N1)c1ccc(Cl)cc1`, for which the MFC came out at 130.5 ×10⁻² umol in the assay on Curvularia australiensis [1]; 140.1 ×10⁻² umol with Aspergillus fumigatus [3]; 114.7 ×10⁻² umol in the assay on Trichoderma viride [4]; 163 ×10⁻² umol with Aspergillus flavus [6]; 125 ×10⁻² µmol in assay [8]; 145.4 ×10⁻² umol in the assay with Aspergillus niger [11]. The MIC turned out to be 12.3 ×10⁻² umol against Bacillus thuringiensis; 32.4 ×10⁻² umol against Pseudomonas aeruginosa; 72.7 ×10⁻² umol in the assay with Aspergillus fumigatus [2]; 81.9 ×10⁻² umol against Aspergillus flavus [5]; 67.3 ×10⁻² umol against Trichoderma viride [7]; 82.9 ×10⁻² umol against Aspergillus niger [9]. In addition, the MIC against Bacillus cereus stood at 11.7 ×10⁻² umol; in the assay with Escherichia coli, 31.2 ×10⁻² umol; in assay [10], 62.5 ×10⁻² µmol; in the assay on Staphylococcus aureus, 30.8 ×10⁻² umol; against Bacillus subtilis it was 12.5 ×10⁻² umol; against Curvularia australiensis [12], 64.4 ×10⁻² umol.

Take `C/C(=N\NC(=O)C1=C(O)c2ccccc2S(=O)(=O)N1C)c1ccc(Cl)cc1`: the MFC in the assay with Curvularia australiensis [1] is 128.6 ×10⁻² umol; with Aspergillus fumigatus [3], 143.6 ×10⁻² umol; in the assay with Trichoderma viride [4] it was 134.4 ×10⁻² umol; with Aspergillus flavus [6], 162.3 ×10⁻² umol; in [8], 124 ×10⁻² µmol; in the assay on Aspergillus niger [11], 166.4 ×10⁻² umol. The MIC in the assay on Bacillus thuringiensis is on record as 12.3 ×10⁻² umol; in the assay on Pseudomonas aeruginosa, 32.3 ×10⁻² umol; against Aspergillus fumigatus [2] it was 72.6 ×10⁻² umol; in the assay on Aspergillus flavus [5] it was 81.7 ×10⁻² umol; in the assay with Trichoderma viride [7], 67.2 ×10⁻² umol; with Aspergillus niger [9] it was 82 ×10⁻² umol. Further, the MIC worked out at 11 ×10⁻² umol in the assay on Bacillus cereus; 31 ×10⁻² umol in the assay on Escherichia coli; 62.2 ×10⁻² µmol in assay [10]; 30.9 ×10⁻² umol against Staphylococcus aureus; 11.6 ×10⁻² umol against Bacillus subtilis; 64.3 ×10⁻² umol with Curvularia australiensis [12].
